Test results as given in the EternaBench riboswitch data.

System: MS2 coat protein
Test: apparent Kd, MS2 coat protein; higher = weaker binding; RNA-MaP array
Outline: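 In Tris-HCl pH 7.5 buffer with KCl, MgCl2, BSA, DTT, tRNA and Tween20, with or without input ligand, fluorescently labeled MS2 coat protein at 1.5 nM to 3 μM was incubated at room temperature with designed RNAs. The RNAs had been transcribed on an Illumina sequencing chip from sequenced DNA templates, and incubation ran 0.8–1.5 h at the lowest to 10–20 min at the highest concentrations. Apparent Kd is the median of binding-curve fits for individual clusters. Designs measured on fewer than 10 clusters were excluded.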

[1] = designed as: OFF switch for flavin mononucleotide, no ligand
[2] = ligand present: flavin mononucleotide, designed as: OFF switch for flavin mononucleotide
[3] = designed as: OFF switch for theophylline, no ligand
[4] = ligand present: theophylline, designed as: OFF switch for theophylline
[5] = designed as: ON switch for flavin mononucleotide, no ligand
[6] = ligand present: flavin mononucleotide, designed as: ON switch for flavin mononucleotide
[7] = designed as: ON switch for theophylline, no ligand
[8] = ligand present: theophylline, designed as: ON switch for theophylline
[9] = designed as: ON switch for tryptophan, no ligand
[10] = ligand present: tryptophan, designed as: ON switch for tryptophan
[11] = designed as: OFF switch for tryptophan, no ligand
[12] = ligand present: tryptophan, designed as: OFF switch for tryptophan

| Sequence | apparent Kd [1] [nM] | apparent Kd [2] [nM] | further results |
| --- | --- | --- | --- |
| AUGAAACAUGAGGAUCACCCAUGUGAGGAUAUGGUCUCGAACAAAAUACAAACACCAUCCAGAAGGCACAUGAA | 29.8 | 27.7 |  |
| UUGGAUGAAGGAGUGAAAAGCAACUCAGAUACCAGUCUGAGUAAUGACCCUUGGCAGCUGAGAACAUGAGGAUCACCCAUGUGAC |  |  | apparent Kd [3]: 15.2 nM; apparent Kd [4]: 32.2 nM |
| GGUACCGCGGUGAGGAUAUCCUGCGUUUGGCAGCUGGAGAAGGCACAUGAGGAUCACCCAUGUAAAGAGAAUGC | 10.5 | 16.2 |  |
| CCGCCACGUCAAGGAUAUGCACGGGAGCCCGUAGCAGAAGGUGAGGCGAACGCCAUCCCACAUGAGGAUCACCCAUGUACGGGC |  |  | apparent Kd [5]: 786 nM; apparent Kd [6]: 202 nM |
| ACGAGACGUCUGGAUACCAGCCCAGCGAUAAACAUGAGGAUCACCCAUGUCAAACCACCCGGCCCUUGGCAGCCACGUACCUCAC |  |  | apparent Kd [7]: 14.5 nM; apparent Kd [8]: 10 nM |
| GAAUACGUCAUGAUGAACAUGAGGAUCACCCAUGUAGUGCCUUAGGAUAUGCUACGAUUACUGCCGCAGAAGGAAGUGCAAGAA |  |  | apparent Kd [5]: 44.1 nM; apparent Kd [6]: 28.4 nM |
| AAAUAAGAGGAGAAGGGCAAAAUGUCGAACCGAGCAGGAUAUCCACAGAACAUGAGGAUCACCCAUGUGGUCAAACAGUACAAA |  |  | apparent Kd [5]: 54.4 nM; apparent Kd [6]: 39 nM |
| GUGAUCAGCGAGAAGGAGCGUGAACUGUUACGGAGAUGUAACAUAACAUGAGGAUCACCCAUGUGCUAGGAUAUCGGUAAAUAU |  |  | apparent Kd [5]: 13.3 nM; apparent Kd [6]: 7.4 nM |
| AAAAUCUGGUGAGGAUAUUGUUGAUGAUACAAACAAGAAGGCACGUUGACAUAGCGGGACAACAUGAGGAUCACCCAUGUCACU | 46.6 | 42.1 |  |
| ACAUGAGGAUCACCCAUGUGGUCGGCUAUCUACCCAAUGGGCGAGGAUAUCGAGGCAAGAUAAUUCGAGAAGGCGCGUAAGAUA | 101 | 47.4 |  |
| AGAGCGAAUCUAACAUGAGGAUCACCCAUGUGUUAUGUUCACGAGGAUAUGUAGUCACUUAGGCGACAGAAGGCGUUCCAAGUA | 29.3 | 22 |  |
| AUACAACAUGAGGAUCACCCAUGUGCUUAAGUUAAAGGAUAUCUAGUGGAUUACAUGCGUAGAGAAGGUUAUUUUA |  |  | apparent Kd [5]: 12.2 nM; apparent Kd [6]: 8.55 nM |
| GAUGACUUAGGAUAUCAAAUUCUCGACAUGAGGAUCACCCAUGUGUAUCCGCCAGGUUAGUGAGAAGGAAGUUGGA | 91.3 | 77.8 |  |
| UCACUACAGUAGAAGGUAGGUACAUGAGGAUCACCCAUGUGGUAGGGAGAUUUACACUGUUUCGCUAAGGAUAUACUGGCCAAU | 207 | 125 |  |
| CAGUGCGACUCAGGAUAUCAGAACACUAAGGCGUGAGAAGGGAGAACGACACAUGAGGAUCACCCAUGUUAGAGGGAAUGCAUG | 37.6 | 43.7 |  |
| AGAAAUGUAUUAGGAUAUUGGCGCGUAUUACGACAAGAAGGAAUACAUGAGGAUCACCCAUGUAACCCGCUCCGCGGUCCAUGG | 101 | 64.3 |  |
| GUAUGUGGUGAGGAUAUCCACCCGCGGGUAUAUGGAGAAGGCACUACAUGAGGAUCACCCAUGUUAACUUGCCA | 10.1 | 31.8 |  |
| GGUGAAUUAGUGAGGAUAUGAUAGACAAACAAAAUACAGAAGGCACAUGAGGAUCACCCAUGUGACGGAGAGAA | 6.31 | 5.93 |  |
| UUACGGCCGGAAGGAUAUUGUGGCUCCGGAGUAACAUGAGGAUCACCCAUGUGAAUCAAACACAACAAGAAGGUCCCAAAUAGG |  |  | apparent Kd [5]: 15.9 nM; apparent Kd [6]: 15.5 nM |
| AACAGAAGGCAAGGAUAUAAGGGACCCCCAACAUGAGGAUCACCCAUGUUCUAUGAGGCCGAAUUUUAGAAGGUGCGGGACUAG |  |  | apparent Kd [5]: 43.9 nM; apparent Kd [6]: 32.2 nM |
| UAAAACAUGAGGAUCACCCAUGUAUUGAGUCGAGGACCGGUACGGCCGCCACUCGGCAAUAAUAACGACGCAUAGCAUGUAGGAA |  |  | apparent Kd [9]: 12.7 nM; apparent Kd [10]: 14.5 nM |
| GUUAUCGAACAUGAGGAUCACCCAUGUCAGAGCGGCCGACAGAGAAGGCCAAUUGACAAAUGAUUGGAGGAUAUCUGUACUUUU |  |  | apparent Kd [5]: 19.3 nM; apparent Kd [6]: 7.57 nM |
| GGUCGUGAUAAGGAUAUUGGCUGUCGUGCAAUCCAAGAAGGUAUCACAUGAGGAUCACCCAUGUACGCGUGUUG | 44.1 | 85.6 |  |
| CGCACACAGCAACCAAAAUAAACAUGAGGAUCACCCAUGUCACAGGAUAUGGCGAACCCAGGCGACCAGAAGGGUGUAAACACA |  |  | apparent Kd [5]: 26.6 nM; apparent Kd [6]: 18.6 nM |
| GCAAAGUGAUCGGCCGCCACUGCAAUGCUUAAUGGAGGUCCACAUGAGGAUCACCCAUGUCUUCCCAGGACCGGGAUCUCGAGUU |  |  | apparent Kd [9]: 60.7 nM; apparent Kd [10]: 66.9 nM |
| GAUAGUCCCAAGGAUAUGUGGGUUUUAUCUUCUACAGAAGGUGGGACAUGAGGAUCACCCAUGUUGCGGCGAGG | 26.8 | 261 |  |
| UCACUUGUCUAGAAGGGUCGGCACAUGAGGAUCACCCAUGUAAAUGGCUGGUUCAAAUAAUUUUGACAGGAUAUAGAGAGCACU | 16.6 | 50.4 |  |

| Sequence | apparent Kd [1] [nM] | apparent Kd [2] [nM] | further results |
| --- | --- | --- | --- |
| AGCGCGAAUAGAUCCAAAGUUAUUAGUGAGCGAGGACCGGUACGGCCGCCACUCGUGGCUCUACAUGAGGAUCACCCAUGUACAU |  |  | apparent Kd [11]: 354 nM; apparent Kd [12]: 432 nM |
| GUCCACGUCCAAGGAUAUAAUACGAUACAUGAGGAUCACCCAUGUAAGGAGUGUAGAGUACGAUGUUAGAAGGUGGCAUUGCAG | 11.9 | 11.1 |  |
| UACAAACAUGAGGAUCACCCAUGUAGUGAUACCAGCAUAACAGAUUGCCCUUGGCAGCACCGGUUUGUACUCAAACGAAGUACGG |  |  | apparent Kd [7]: 64.2 nM; apparent Kd [8]: 52.3 nM |
| GGGCGACAUGAGGAUCACCCAUGUGUCGAUACCAGUAUGAAUUUCUACCCUUGGCAGCGACGACACGGUUAUUUGUGCACUUCGA |  |  | apparent Kd [7]: 81.8 nM; apparent Kd [8]: 200 nM |
| CUAGAAGACACGGAGGAUAUGUUGUGUAUUACAUGAGGAUCACCCAUGUUCGGAAGUACCGAUUGACAGAAGGCCGUGCAAUCGCU |  |  | apparent Kd [5]: 6.66 nM; apparent Kd [6]: 5.73 nM |
| AUCAGUCAAGAAGGAUAUGCAAUAUCCUGGCACGUAGACAUGAGGAUCACCCAUGUGCAGGCUAAGCAGAAGGUCUUAGAAGGU | 16 | 9.8 |  |
| CUGACGUCAGGAUAUGCUAAUAAACAACAUAAAAGACAAGUGCAGAAGGGACAUGAGGAUCACCCAUGUGAAAA | 14.6 | 15.3 |  |
| GUCAGGUGGACAGGAUAUCGUGCUCGUAGACAUGAGGAUCACCCAUGUUCGCUCUUCUUCGGCAUCGAGAAGGGUCUCCAAUCU | 34.8 | 35.8 |  |
| UUGCAUUCUAAUCCUCUUACGACAUGAGGAUCACCCAUGUGUCAGGAUAUUCGAGAAGGAGCGACGAAGAAGGGACUAAUACAC | 40.7 | 32.8 |  |
| GGUCUGCCAUUUCAGGAUAUGCUCAGUGCAACAUGAGGAUCACCCAUGUCAGGCUCGAACGACUCGCAGAAGGGAAGUCACGGAUG |  |  | apparent Kd [5]: 102 nM; apparent Kd [6]: 61.4 nM |
| UCUUCGUUGGCGUCACAAUUCAUGCAAUGCCGAGGACCGGUACGGCCGCCACUCGGACUAAUACAUGAGGAUCACCCAUGUCGUG |  |  | apparent Kd [11]: 123 nM; apparent Kd [12]: 102 nM |
| AUUAGGCUGCAGGAUAUGAAUCAUGUAACAAUUUCAGAAGGGCAUACAUGAGGAUCACCCAUGUAGUGAUCCGC | 109 | 220 |  |
| CGUCAGUAAGGAUAUACCCGCACUUAACACGAGCGUCGUCGGUAGAAGGUACAUGAGGAUCACCCAUGUAGAAA | 7.84 | 8.95 |  |
| GUUGCCCAGCGAGGAUAUGUGAACCGGCUGCUCACAGAAGGCGCAAAUGAUUUUCAUUAUUCCCGACAUGAGGAUCACCCAUGU | 21.9 | 16.3 |  |
| CCUAUUCCUACGGAUACCAGACGAUCCGUGGCGUGUGUGAACAUGAGGAUCACCCAUGUAGUCCCUUGGCAGCCGAUGCGGGUAA |  |  | apparent Kd [3]: 34.3 nM; apparent Kd [4]: 132 nM |
| AACGACAUGAGGAUCACCCAUGUAUACGACCGAAGUGUACGGUAGGAUAUCGACAGCAUAGAUAACGAGAAGGACCCUUUUGGA |  |  | apparent Kd [5]: 18.1 nM; apparent Kd [6]: 11.8 nM |
| CAAGCGCAUAAGUACGCAACUACAUGAGGAUCACCCAUGUGAAGAAGGGCACAUCUAUCCCACGUGCAGGAUAUUCUCCAAUUU |  |  | apparent Kd [5]: 44.8 nM; apparent Kd [6]: 51 nM |
| UGGUGCCCUGUAUACAUUGUAAUCCUAAUGCGAGGACCGGUACGGCCGCCACUCGUUGCGGAACAUGAGGAUCACCCAUGUAACA |  |  | apparent Kd [11]: 18.3 nM; apparent Kd [12]: 16.6 nM |
| UUCUUACAUGAGGAUCACCCAUGUCUACACCCUACAGGAUAUGAUGCGGUGAAGACCAAUUCAGAAGGGUAAGGUC |  |  | apparent Kd [5]: 84.1 nM; apparent Kd [6]: 22.9 nM |
| ACAUGAGGAUCACCCAUGUUGAACUACCAUCGAGGACCGGUACGGCCGCCACUCGCGUUCUCCUUAGCAUCAAGGUCCGCGAAAC |  |  | apparent Kd [11]: 13.3 nM; apparent Kd [12]: 12.7 nM |
| GGCGCGGCAGGAUAUGGAUGACGUGACAUGAGGAUCACCCAUGUGCUUAGAUCAUUCGUACCAGAAGGGCCCGCAG | 4.29 | 4.3 |  |
| CCUGAACGGGACAUGAGGAUCACCCAUGUAUGAGACUCAAAGAAGGAUAUCUUACAUACAGUUCGAGAGAAGGUCUAGCAAACG | 86.5 | 54.9 |  |
| GCAGUCCUCCGAGGAUAUAUGACAAUUGACGUGAGAUGUUAGCACAUGAGGAUCACCCAUGUUUUAUAGAAGGCGGGAUAGGUU |  |  | apparent Kd [5]: 20.5 nM; apparent Kd [6]: 18.3 nM |
| CACCCUAAAGGAUAUACAGCAUAGAAAACGGGUAAGUCUAAACAUGAGGAUCACCCAUGUAGAAGGUUAGAAUU | 14.8 | 14.5 |  |
| CAAGAGUUGUACAUUGUGAGGCGUCGGGAACGAGGACCGGUACGGCCGCCACUCGAAAAUUAACAUGAGGAUCACCCAUGUACAC |  |  | apparent Kd [11]: 70.8 nM; apparent Kd [12]: 47.7 nM |
| GGGAAACUCUACACUCACAACACAUGAGGAUCACCCAUGUUAAGAAGGUUCAGAACGGGCAAUCGAAAGGAUAUUAGGAUGGCU | 10.7 | 10.2 |  |
| CCGAGGGUAGGAUAUUAGCACUUCUACAUGAGGAUCACCCAUGUACCUCAUCAUGAUGCCUAAGAAGGACCAGUGU | 65.7 | 158 |  |
